# Assay results: ChEMBL document CHEMBL1141722, “Antioxidative and thrombolytic TMP nitrone for treatment of ischemic stroke” (2008)
# The source made the active and inactive calls. The calls are words filed in the database; no cut-off is given here.
# What was measured:
# Type in all cases: functional
# Platelet = assay: Inhibition of ADP-induced New Zealand rabbit platelet aggregation at 2 mM treated for 1 min prior to ADP challenge by turbidimetric method relative to control; conditions: Oryctolagus cuniculus
# Procedure, shortened: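 New Zealand rabbit blood was anticoagulated with 3.8% citrate (9:1), and PRP was taken by centrifugation. PRP was pre-warmed at 37 °C for 1 min, then drug was added to 2 mM final. After 1 min of stirring, ADP (10 µM) was added and the reaction ran 4 min. Maximum change in light transmission was recorded turbidimetrically and expressed as % of drug-free control.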
# [1] = Antioxidant activity assessed as inhibition of ROS-induced linoleic acid peroxidation at 1 mM after 15 mins at 100 degC by modified TBARS assay relative to control
# Procedure, shortened: (§1)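 Linoleic acid (1.5% in ethanol) diluted with twofold 200 mM PBS, pH 7.4, then incubated with 2.5 mM FeSO4 (0.2 mL) and test sample at 37 °C for 30 min. The reaction was stopped with 10% TCA and 0.67% TBA, then boiled 15 min. The MDA–TBA adduct in the supernatant was read at 532 nm. % inhibition = [(A−A1)/A]×100 versus control absorbance.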
# [2] = Neuroprotective effect against H202-induced Sprague-Dawley rat cortical neuron injury assessed as cell viability up to 1 mM treated 30 mins before H202 challenge measured after 24 hrs by MTT assay; conditions: Cortical neurone
# Procedure, shortened: (§2)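 Cortices from 1–3-day-old Sprague–Dawley rats were digested with 0.25% […] at 37 °C, and cells were plated at 9×10^4/well in DMEM/10% FBS for 24 h plus 12 h. Drugs were added 30 min before 0.5 mM H2O2, then incubated 24 h at 37 °C, 5% CO2. Viability was measured by MTT 4 h, DMSO solubilization, A570, as % of untreated/saline control. Means ± SEM of three independent experiments.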
# Rattus norvegicus [3] = assay: Neuroprotective effect against middle cerebral artery occlusion-induced focal cerebral ischemia in Sprague-Dawley rat assessed as reduction in infarct area at 65 mg/kg, ip administered 1 hr after MCA occlusion measured after 24 hrs of reperfusion by TTC staining relative to control; design: scale not given: the % may be the effect or the level left; conditions: route intraperitoneal
# Procedure, shortened: (§3)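 Female Sprague-Dawley rats (210–240 g) under chloral hydrate (400 mg/kg ip) underwent 2 h transient proximal MCA occlusion by intraluminal suture, then reperfusion. Drug or saline was given ip 1 h after occlusion. After 24 h of reperfusion, 2-mm brain slices were stained with 0.5% TTC for 30 min at 37 °C. Infarct area was expressed as % of total section area. Single-tail Student's t-test versus control.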
# [4] = Antioxidant activity assessed as inhibition of ROS-induced linoleic acid peroxidation at 2 mM after 15 mins at 100 degC by modified TBARS assay relative to control; procedure, shortened: as §1
# Rattus norvegicus [5] = assay: Antithrombotic activity in Sprague-Dawley rat venous thrombus model assessed as inhibition of thrombus formation at 3.25 mg/kg, iv administered 2 hrs after ligation measured after 24 hrs relative to control
# [6] = Neuroprotective effect against H202-induced Sprague-Dawley rat cortical neuron injury assessed as cell viability at 1 mM treated 30 mins before H202 challenge measured after 24 hrs by MTT assay relative to control; conditions: Cortical neurone; procedure, shortened: as §2
# [7] = Neuroprotective effect against H202-induced Sprague-Dawley rat cortical neuron injury assessed as cell viability at 1 to 1000 uM treated 30 mins before H202 challenge measured after 24 hrs by MTT assay; conditions: Cortical neurone; procedure, shortened: as §2
# Rattus norvegicus [8] = assay: Neuroprotective effect against middle cerebral artery occlusion-induced focal cerebral ischemia in Sprague-Dawley rat assessed as reduction in infarct area at 80 mg/kg, ip administered 1 hr after MCA occlusion measured after 24 hrs of reperfusion by TTC staining relative to control; design: scale not given: the % may be the effect or the level left; conditions: route intraperitoneal; procedure, shortened: as §3
# [9] = Neuroprotective effect against H202-induced Sprague-Dawley rat cortical neuron injury assessed as cell viability at 100 uM treated 30 mins before H202 challenge measured after 24 hrs by MTT assay; conditions: Cortical neurone; procedure, shortened: as §2
# Rattus norvegicus [10] = assay: Neuroprotective effect against middle cerebral artery occlusion-induced focal cerebral ischemia in Sprague-Dawley rat assessed as reduction in infarct area at 62 mg/kg, ip administered 1 hr after MCA occlusion measured after 24 hrs of reperfusion by TTC staining relative to control; design: scale not given: the % may be the effect or the level left; conditions: route intraperitoneal; procedure, shortened: as §3
# Rattus norvegicus [11] = assay: Antithrombotic activity in Sprague-Dawley rat venous thrombus model assessed as inhibition of thrombus formation at 2 mg/kg, iv administered 2 hrs after ligation measured after 24 hrs relative to control
# Rattus norvegicus [12] = assay: Neuroprotective effect against middle cerebral artery occlusion-induced focal cerebral ischemia in Sprague-Dawley rat assessed as reduction in infarct area at 50 mg/kg, ip administered 1 hr after MCA occlusion measured after 24 hrs of reperfusion by TTC staining relative to control; design: scale not given: the % may be the effect or the level left; conditions: route intraperitoneal; procedure, shortened: as §3
# Rattus norvegicus [13] = assay: Antithrombotic activity in rat venous thrombosis model assessed as inhibition of thrombus formation at 1.2 mg/kg
Compound,inhibition at 2000 µM (Platelet) [%],inhibition [1] [%],Activity [2],inhibition [4] [%],Activity [6] [%],other results
CC(C)(C)/[N+]([O-])=C/c1ccccc1,33.9,15.8,inactive,25.1,,Activity (Rattus norvegicus [3]): 31.1%
Cc1nc(C)c(/C=[N+](\[O-])C(C)(C)C)nc1C,30,13.7,,40,96,inhibition in vivo at 3.25 mg/kg (Rattus norvegicus [5]): 57.6%; Activity [7]: Active; Activity (Rattus norvegicus [8]): 56.3%
O=C1O[C@H]([C@@H](O)CO)C(O)=C1O,,43.3,,53.2,,
CC(=O)Oc1ccccc1C(=O)O [ASPIRIN],24.8,,,,,
CC1=NN(c2ccccc2)C(=O)C1 [EDARAVONE],32.4,37.9,,43.7,82,Activity [9]: Active; Activity (Rattus norvegicus [10]): 52.5%
Cc1nc(C)c(C)nc1C [LIGUSTRAZINE],36.2,6.6,inactive,9,,inhibition in vivo at 2 mg/kg (Rattus norvegicus [11]): 71.2%; Activity (Rattus norvegicus [12]): 46.3%; inhibition in vivo at 1.2 mg/kg (Rattus norvegicus [13]): 50%
